Results on 9 compounds are retold here after ChEMBL document CHEMBL2429814 (J Med Chem, 2013).

For series [1], the target named is Metabotropic glutamate receptor 5 (Rattus norvegicus) (UniProt P31424). Put plainly: Potentiation of rat mGluR5 receptor stably expressed in HEK293 cells assessed as fold shift in glutamate concentration response curve at 10 uM relative to control. It is filed as cell-based. In a few lines:
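HEK293 cells stably expressing rat mGlu5 were loaded with Fluo-4AM. Compound at 10 µM, or vehicle, was added, and a glutamate concentration-response curve followed 140 s later. The fold leftward shift of the glutamate curve was read from calcium fluorescence. Values are means of three independent experiments in triplicate.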

Series [2] concerns the target T1, Metabotropic glutamate receptor 5 (Rattus norvegicus, UniProt P31424). Put plainly: Positive allosteric modulation of rat mGluR5 stably expressed in HEK293 cells assessed as increase in intracellular calcium level by Fluo-4AM dye-based fluorescence assay. It is filed as functional, cell-based. Conditions: read-out: EC50. The essentials:
(§1)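 HEK293 cells stably expressing rat mGlu5 (low receptor density line), 15,000 cells/well, grown overnight at 37°C/5% CO2. Loaded with Fluo-4AM for 50 min at 37°C in HBSS with 20 mM HEPES, 2.5 mM probenecid, pH 7.4. Triple add: compound, then EC20 glutamate 140 s later, then EC80 glutamate 60 s later. Calcium fluorescence read over time. Values are means of ≥3 independent experiments run in duplicate or triplicate.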

The target of series [3] is Metabotropic glutamate receptor 5 (Rattus norvegicus) (UniProt P31424). The series can be described thus: Positive allosteric modulation of rat mGluR5 stably expressed in HEK293 cells assessed as increase in intracellular calcium level by Fluo-4AM dye-based fluorescence assay relative to glutamate. The class given is functional, cell-based.
Metabotropic glutamate receptor 5 (Rattus norvegicus), sequence (P31424 21-1203 limits assumed): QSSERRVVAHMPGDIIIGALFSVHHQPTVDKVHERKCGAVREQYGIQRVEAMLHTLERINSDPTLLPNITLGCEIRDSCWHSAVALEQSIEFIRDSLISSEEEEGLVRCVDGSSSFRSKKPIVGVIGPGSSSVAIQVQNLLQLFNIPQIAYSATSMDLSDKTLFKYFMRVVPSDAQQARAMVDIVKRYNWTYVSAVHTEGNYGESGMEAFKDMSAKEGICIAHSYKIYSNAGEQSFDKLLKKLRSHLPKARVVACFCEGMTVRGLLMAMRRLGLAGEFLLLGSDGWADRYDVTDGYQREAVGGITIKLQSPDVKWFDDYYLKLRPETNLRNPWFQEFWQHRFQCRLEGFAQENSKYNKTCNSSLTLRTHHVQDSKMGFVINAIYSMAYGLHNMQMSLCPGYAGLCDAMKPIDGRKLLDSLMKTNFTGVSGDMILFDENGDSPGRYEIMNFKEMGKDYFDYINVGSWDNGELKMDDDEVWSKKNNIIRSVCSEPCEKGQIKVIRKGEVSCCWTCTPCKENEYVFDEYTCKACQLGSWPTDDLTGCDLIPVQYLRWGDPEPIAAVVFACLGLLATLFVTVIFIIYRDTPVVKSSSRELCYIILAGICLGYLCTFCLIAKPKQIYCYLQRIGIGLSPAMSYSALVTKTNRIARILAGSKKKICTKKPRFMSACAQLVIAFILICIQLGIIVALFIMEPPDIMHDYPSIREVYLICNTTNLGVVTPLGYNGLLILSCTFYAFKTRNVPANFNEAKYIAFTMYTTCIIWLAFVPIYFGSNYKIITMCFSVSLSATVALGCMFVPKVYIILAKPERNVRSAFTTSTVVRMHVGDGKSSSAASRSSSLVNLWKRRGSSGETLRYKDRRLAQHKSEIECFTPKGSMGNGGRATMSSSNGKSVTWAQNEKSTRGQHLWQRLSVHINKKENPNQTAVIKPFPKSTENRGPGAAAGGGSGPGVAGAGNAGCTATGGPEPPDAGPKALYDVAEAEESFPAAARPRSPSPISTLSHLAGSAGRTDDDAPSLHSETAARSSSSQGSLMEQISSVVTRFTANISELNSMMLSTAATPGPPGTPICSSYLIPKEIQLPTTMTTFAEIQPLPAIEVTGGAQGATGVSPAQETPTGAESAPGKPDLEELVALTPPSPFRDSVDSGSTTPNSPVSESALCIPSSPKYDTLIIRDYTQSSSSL
The target of series [4] is T1, Metabotropic glutamate receptor 5. The series can be described thus: Positive allosteric modulation of rat mGluR5.
Series [5] can be described thus: Agonist activity at rat mGluR5 T780A mutant stably expressed in HEK293 cells assessed as increase in intracellular calcium level at 1 to 100 uM by Fluo-4AM dye-based fluorescence assay. The class given is cell-based. The following applies: hek293, 100 µM.
Series [6] has as its target T1, Metabotropic glutamate receptor 5. Put plainly: Agonist activity at rat mGluR5 stably expressed in HEK293 cells assessed as increase in intracellular calcium level by Fluo-4AM dye-based fluorescence assay. Conditions: read-out: EC50. The class given is cell-based. In a few lines: as §1
The target is the same in series [7]. The series can be described thus: Agonist activity at rat mGluR5 stably expressed in HEK293 cells assessed as increase in intracellular calcium level by Fluo-4AM dye-based fluorescence assay relative to glutamate. The class given is cell-based. The following applies: read-out: Efficacy. In a few lines: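 HEK293 cells stably expressing rat mGlu5 (low receptor density), 15,000 cells/well, grown overnight, then loaded with Fluo-4AM for 50 min at 37°C in HBSS/20 mM HEPES/2.5 mM probenecid, pH 7.4. Triple-add protocol: compound, then glutamate EC20 140 s later, then EC80 60 s later. Fluorescence read over time. At least three independent runs in duplicate or triplicate; response given as % of glutamate maximum.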

Series [8] can be described thus: Plasma protein binding in rat. The class given is ADME, cell-free. The essentials:
(§2)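 Fraction unbound measured by equilibrium dialysis in human or rat plasma.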

Series [9] is described as follows: Plasma protein binding in human. The class given is ADME, cell-free. The essentials: as §2
Series [10] concerns the target Metabotropic glutamate receptor 5 (Homo sapiens, UniProt P41594). The series can be described thus: Positive allosteric modulation of human mGluR5.
Series [11] concerns the target Metabotropic glutamate receptor 5 (Rattus norvegicus) (UniProt P31424). The series can be described thus: Positive allosteric modulation of mGluR5 in rat cortical neurons at 1 uM relative to DHPG.
Series [12] addresses T1, Metabotropic glutamate receptor 5. The series can be described thus: Agonist activity at mGlu5R in CA3 pyramidal neurons Sprague-Dawley rat hippocampus assessed as effect on intervent interval relative to control. The class given is tissue-based. In a few lines: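 Male Sprague-Dawley rats aged 24–30 days; hippocampal slices equilibrated 5–10 min at 30–32°C in a submersion chamber. Recording electrode in the CA3 pyramidal cell body layer. Compound diluted in DMSO and bath-perfused. Spontaneous epileptiform events recorded as field potentials, with inter-event interval normalized to baseline.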

In series [13] the target is Cytochrome P450 2D6 (Homo sapiens, UniProt P10635). Put plainly: Inhibition of human CYP2D6. The class given is ADME. In a few lines: (§3)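 Inhibition of individual human CYP isoforms (2C9, 2D6, 3A4) measured in human liver microsomes; IC50 values reported.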
The subject of series [14] is Plasma. The series can be described thus: Fraction unbound in human plasma by equilibrium dialysis method. It is filed as ADME, cell-free. The essentials: (§4)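 Plasma protein binding measured by equilibrium dialysis in human or rat plasma; reported as percent unbound.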
The target of series [15] is T1, Metabotropic glutamate receptor 5. Put plainly: Agonist activity at mGlu5R in SC-CA1 synapse of Sprague-Dawley rat hippocampus assessed as induction of long-term depression at 10 uM measured 55 mins post compound washout. It is filed as tissue-based. In a few lines:
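Male Sprague-Dawley rats aged 30–40 days; hippocampal slices at 30–32°C. Bipolar stimulation of Schaffer collaterals near the CA3-CA1 border, recording in CA1 stratum radiatum, baseline intensity 50–60% of maximum. Compound in DMSO, bath-perfused. fEPSP slopes averaged over three sequential responses and normalized to the pre-drug baseline.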

The target in series [16] is Metabotropic glutamate receptor 8 (Rattus norvegicus) (UniProt P70579). The series can be described thus: Potentiation of rat mGluR8 receptor stably expressed in HEK293-GIRK cells assessed as fold shift in glutamate concentration response curve at 10 uM by C2+ mobilization assay relative to control. Conditions: in the assay text read “thallium flux assay” for “C2+ mobilization assay”. The class given is cell-based. The essentials: (§5)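 HEK293-GIRK cells expressing the rat mGlu subtype were plated at 15,000 cells/well. Compound at 10 µM, or vehicle, was added, then 140 s later a concentration-response curve of glutamate (L-AP4 for mGlu7) in thallium buffer containing 12 mM thallium sulfate. Thallium flux through GIRK channels was read by fluorescence, and the fold shift of the agonist curve was derived.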
Metabotropic glutamate receptor 8 (Rattus norvegicus), sequence (P70579 whole entry): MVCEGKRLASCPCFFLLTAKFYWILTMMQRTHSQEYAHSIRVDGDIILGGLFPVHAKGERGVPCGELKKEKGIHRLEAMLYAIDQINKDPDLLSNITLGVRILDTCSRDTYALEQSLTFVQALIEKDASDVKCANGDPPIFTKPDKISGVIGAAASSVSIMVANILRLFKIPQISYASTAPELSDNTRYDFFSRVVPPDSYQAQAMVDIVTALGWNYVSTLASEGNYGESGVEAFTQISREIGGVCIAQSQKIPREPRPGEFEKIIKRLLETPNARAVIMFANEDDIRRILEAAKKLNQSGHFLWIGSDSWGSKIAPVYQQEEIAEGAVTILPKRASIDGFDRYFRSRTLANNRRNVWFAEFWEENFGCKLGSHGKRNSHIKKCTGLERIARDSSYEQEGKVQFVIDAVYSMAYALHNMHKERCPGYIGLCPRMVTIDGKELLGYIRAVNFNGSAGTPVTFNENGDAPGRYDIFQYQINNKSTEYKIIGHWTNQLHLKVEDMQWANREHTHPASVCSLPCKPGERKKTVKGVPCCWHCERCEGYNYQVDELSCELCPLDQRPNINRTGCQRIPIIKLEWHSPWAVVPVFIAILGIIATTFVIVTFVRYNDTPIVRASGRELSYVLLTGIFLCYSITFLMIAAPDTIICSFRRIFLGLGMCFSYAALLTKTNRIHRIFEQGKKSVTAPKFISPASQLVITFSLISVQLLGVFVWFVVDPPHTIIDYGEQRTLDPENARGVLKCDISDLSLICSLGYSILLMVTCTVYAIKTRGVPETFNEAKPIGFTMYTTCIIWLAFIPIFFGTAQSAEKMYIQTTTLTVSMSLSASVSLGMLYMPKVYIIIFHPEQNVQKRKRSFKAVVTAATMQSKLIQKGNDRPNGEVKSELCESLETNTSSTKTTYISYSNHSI

Series [17] has as its target Metabotropic glutamate receptor 2 (Rattus norvegicus) (UniProt P31421). The series can be described thus: Potentiation of rat mGluR2 receptor stably expressed in HEK293-GIRK cells assessed as fold shift in glutamate concentration response curve at 10 uM by C2+ mobilization assay relative to control. The class given is cell-based. The following applies: in the assay text read “thallium flux assay” for “C2+ mobilization assay”. In a few lines:
as §5

In series [18] the target is Metabotropic glutamate receptor 3 (Rattus norvegicus) (UniProt P31422). The series can be described thus: Potentiation of rat mGluR3 receptor stably expressed in HEK293-GIRK cells assessed as fold shift in glutamate concentration response curve at 10 uM by C2+ mobilization assay relative to control. It is filed as cell-based. Conditions: in the assay text read “thallium flux assay” for “C2+ mobilization assay”. In a few lines: as §5

Series [19] relates to Brain. The series can be described thus: Fraction unbound in rat brain. It is filed as ADME, tissue-based. The essentials:
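Binding to rat brain homogenate used to derive fraction unbound in brain.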

Series [20] deals with Metabotropic glutamate receptor 1 (Rattus norvegicus) (UniProt P23385). Put plainly: Potentiation of rat mGluR1 receptor stably expressed in HEK293 cells assessed as fold shift in glutamate concentration response curve at 10 uM by […] mobilization assay relative to control. It is filed as cell-based. In a few lines:
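HEK293 cells stably expressing rat mGlu1 were plated at 20,000 cells/well and loaded with Fluo-4AM. Compound at 10 µM final, or vehicle, was added, then a glutamate concentration-response curve 140 s later. Calcium flux was measured as fluorescence increase, and the fold shift of the glutamate curve was derived.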

Series [21] concerns the target Metabotropic glutamate receptor 4 (Rattus norvegicus) (UniProt P31423). The series can be described thus: Potentiation of rat mGluR4 receptor stably expressed in HEK293-GIRK cells assessed as fold shift in glutamate concentration response curve at 10 uM by C2+ mobilization assay relative to control. The class given is cell-based. The following applies: in the assay text read “thallium flux assay” for “C2+ mobilization assay”. The essentials: as §5

Series [22] deals with Metabotropic glutamate receptor 7 (Rattus norvegicus) (UniProt P35400). Put plainly: Potentiation of rat mGluR7 receptor stably expressed in HEK293-GIRK cells assessed as fold shift in […] concentration response curve at 10 uM by […] relative to control. The class given is cell-based. In a few lines: as §5
The target in series [23] is T1, Metabotropic glutamate receptor 5. The series can be described thus: Agonist activity at mGlu5R in CA3 pyramidal neurons Sprague-Dawley rat hippocampus assessed as effect on amplitude relative to control. It is filed as tissue-based.
Series [24] addresses T2, Cytochrome P450 1A2 (Homo sapiens, UniProt P05177).
T2 sequence (P05177 whole entry): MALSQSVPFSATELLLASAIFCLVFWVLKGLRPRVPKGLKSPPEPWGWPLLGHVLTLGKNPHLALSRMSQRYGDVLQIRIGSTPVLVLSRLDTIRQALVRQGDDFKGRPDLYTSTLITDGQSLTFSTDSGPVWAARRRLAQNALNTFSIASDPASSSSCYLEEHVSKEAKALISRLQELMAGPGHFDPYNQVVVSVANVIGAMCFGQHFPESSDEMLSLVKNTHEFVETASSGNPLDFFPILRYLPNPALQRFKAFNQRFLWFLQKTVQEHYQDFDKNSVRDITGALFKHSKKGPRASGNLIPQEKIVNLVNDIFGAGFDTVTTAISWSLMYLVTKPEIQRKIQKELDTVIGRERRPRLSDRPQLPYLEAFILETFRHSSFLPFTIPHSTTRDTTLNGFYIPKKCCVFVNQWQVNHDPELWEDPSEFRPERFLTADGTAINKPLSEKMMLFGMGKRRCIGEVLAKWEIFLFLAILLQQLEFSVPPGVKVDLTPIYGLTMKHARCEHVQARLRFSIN
The series can be described thus: Inhibition of human CYP1A2. The class given is ADME. The essentials:
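Inhibition of the human CYP1A2 isoform measured in human liver microsomes; reported as IC50.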

Series [25] has as its system Plasma. Put plainly: Fraction unbound in rat plasma by equilibrium dialysis method. The class given is ADME, cell-free. The essentials: as §4
The nature of series [26]: Agonist activity at rat mGluR5 S808A mutant stably expressed in HEK293 cells assessed as increase in intracellular calcium level at 1 to 100 uM by Fluo-4AM dye-based fluorescence assay. The class given is cell-based. The following applies: hek293, 100 µM.
The target of series [27] is Cytochrome P450 2C9 (Homo sapiens, UniProt P11712). The series can be described thus: Inhibition of human CYP2C9. It is filed as ADME. In a few lines: as §3
The target of series [28] is Metabotropic glutamate receptor 6 (Rattus norvegicus) (UniProt P35349). Put plainly: Potentiation of rat mGluR6 receptor stably expressed in HEK293-GIRK cells assessed as fold shift in glutamate concentration response curve at 10 uM by C2+ mobilization assay relative to control. The class given is cell-based. Conditions: in the assay text read “thallium flux assay” for “C2+ mobilization assay”. In a few lines: as §5

SMILES strings stand for the structures. Active and inactive are the calls of the source. The calls are words filed in the database; no cut-off is given here.

T1 sequence (P31424 whole entry): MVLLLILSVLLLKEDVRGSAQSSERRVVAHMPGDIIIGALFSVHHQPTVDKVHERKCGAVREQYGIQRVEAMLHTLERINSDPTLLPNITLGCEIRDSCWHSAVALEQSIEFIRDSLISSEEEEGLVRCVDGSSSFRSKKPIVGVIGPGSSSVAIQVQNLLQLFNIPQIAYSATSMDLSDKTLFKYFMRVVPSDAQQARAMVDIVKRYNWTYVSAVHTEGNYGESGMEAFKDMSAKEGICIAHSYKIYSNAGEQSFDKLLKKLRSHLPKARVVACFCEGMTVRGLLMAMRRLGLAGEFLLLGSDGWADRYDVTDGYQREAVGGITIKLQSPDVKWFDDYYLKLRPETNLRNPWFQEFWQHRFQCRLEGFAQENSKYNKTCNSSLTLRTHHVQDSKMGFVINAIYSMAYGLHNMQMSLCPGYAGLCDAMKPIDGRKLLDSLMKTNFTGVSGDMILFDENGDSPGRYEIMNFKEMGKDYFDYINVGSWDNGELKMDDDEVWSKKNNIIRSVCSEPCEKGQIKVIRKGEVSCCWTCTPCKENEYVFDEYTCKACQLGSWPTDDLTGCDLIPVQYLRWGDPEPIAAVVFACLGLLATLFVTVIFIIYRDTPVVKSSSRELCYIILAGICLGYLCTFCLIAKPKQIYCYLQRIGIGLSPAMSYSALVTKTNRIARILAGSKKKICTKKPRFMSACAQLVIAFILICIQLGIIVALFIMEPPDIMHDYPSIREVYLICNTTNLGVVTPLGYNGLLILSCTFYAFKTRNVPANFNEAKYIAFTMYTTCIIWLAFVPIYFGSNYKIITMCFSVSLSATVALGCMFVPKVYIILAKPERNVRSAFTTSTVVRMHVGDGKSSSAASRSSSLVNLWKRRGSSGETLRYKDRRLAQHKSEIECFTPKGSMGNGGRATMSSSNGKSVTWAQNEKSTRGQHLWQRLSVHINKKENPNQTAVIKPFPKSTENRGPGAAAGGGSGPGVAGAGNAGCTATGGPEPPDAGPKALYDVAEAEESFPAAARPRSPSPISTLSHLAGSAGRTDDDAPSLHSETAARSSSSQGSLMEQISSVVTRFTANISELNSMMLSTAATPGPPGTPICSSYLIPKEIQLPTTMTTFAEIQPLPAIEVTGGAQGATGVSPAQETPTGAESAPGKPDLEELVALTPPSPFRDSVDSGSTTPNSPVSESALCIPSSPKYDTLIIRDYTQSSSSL
Metabotropic glutamate receptor 2 (Rattus norvegicus), sequence (P31421 19-872 limits assumed): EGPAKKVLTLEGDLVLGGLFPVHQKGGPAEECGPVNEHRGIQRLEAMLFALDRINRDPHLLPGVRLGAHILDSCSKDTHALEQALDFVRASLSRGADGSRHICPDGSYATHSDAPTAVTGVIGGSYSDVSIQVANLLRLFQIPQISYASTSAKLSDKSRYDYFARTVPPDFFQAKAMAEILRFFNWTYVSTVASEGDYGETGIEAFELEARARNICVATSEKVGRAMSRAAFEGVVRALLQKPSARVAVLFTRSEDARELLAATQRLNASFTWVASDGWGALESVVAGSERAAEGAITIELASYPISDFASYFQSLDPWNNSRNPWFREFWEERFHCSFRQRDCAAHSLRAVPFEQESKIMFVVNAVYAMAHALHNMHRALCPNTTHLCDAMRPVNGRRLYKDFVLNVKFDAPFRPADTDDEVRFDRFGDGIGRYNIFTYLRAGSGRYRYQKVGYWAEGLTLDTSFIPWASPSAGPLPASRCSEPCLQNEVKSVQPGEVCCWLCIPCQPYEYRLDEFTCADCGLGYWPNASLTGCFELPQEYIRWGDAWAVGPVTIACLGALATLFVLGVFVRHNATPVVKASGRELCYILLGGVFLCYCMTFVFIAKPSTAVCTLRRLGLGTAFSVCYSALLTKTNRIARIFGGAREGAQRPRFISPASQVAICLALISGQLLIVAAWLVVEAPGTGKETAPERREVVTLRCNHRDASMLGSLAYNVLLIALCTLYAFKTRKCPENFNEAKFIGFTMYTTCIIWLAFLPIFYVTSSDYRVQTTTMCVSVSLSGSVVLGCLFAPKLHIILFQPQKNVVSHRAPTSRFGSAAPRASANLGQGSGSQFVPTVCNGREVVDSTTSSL
Metabotropic glutamate receptor 4 (Rattus norvegicus), sequence (P31423 whole entry): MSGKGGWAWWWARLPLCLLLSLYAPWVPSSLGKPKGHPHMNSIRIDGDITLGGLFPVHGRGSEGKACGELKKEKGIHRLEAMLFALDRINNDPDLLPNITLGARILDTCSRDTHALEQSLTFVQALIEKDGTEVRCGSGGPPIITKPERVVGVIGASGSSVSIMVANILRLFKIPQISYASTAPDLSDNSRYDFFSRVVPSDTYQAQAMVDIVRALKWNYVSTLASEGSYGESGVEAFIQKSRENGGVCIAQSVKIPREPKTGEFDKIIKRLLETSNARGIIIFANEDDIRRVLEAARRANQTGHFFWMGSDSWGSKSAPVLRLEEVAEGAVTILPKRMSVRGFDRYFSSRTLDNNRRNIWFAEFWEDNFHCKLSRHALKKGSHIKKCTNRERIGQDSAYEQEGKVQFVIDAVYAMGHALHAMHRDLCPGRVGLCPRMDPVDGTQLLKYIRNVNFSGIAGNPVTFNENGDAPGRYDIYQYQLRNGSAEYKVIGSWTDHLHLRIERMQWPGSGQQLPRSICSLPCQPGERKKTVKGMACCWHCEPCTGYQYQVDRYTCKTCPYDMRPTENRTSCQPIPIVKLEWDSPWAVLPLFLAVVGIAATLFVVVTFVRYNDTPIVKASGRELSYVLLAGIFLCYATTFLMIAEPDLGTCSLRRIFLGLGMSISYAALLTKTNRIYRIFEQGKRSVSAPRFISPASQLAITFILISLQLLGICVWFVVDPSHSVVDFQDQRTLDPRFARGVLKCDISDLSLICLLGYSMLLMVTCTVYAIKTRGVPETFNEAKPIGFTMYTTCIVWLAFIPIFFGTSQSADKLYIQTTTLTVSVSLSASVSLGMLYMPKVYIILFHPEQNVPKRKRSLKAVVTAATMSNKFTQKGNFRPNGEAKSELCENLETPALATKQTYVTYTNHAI

With `CC(C)[C@@H](C)NC(=O)c1ccc(C#Cc2ccccn2)cn1`, in series [1], the fold change (FC) amounted to 1.3. The EC50 in [2] stood at 79 nM. For the same compound, the Efficacy in series [3] amounted to 58.5%.
With `O=C(NCC1CC1)c1ccc(C#Cc2cccc(F)c2)cn1`, in series [1], the fold change (FC) worked out at 1.6. Moreover, in series [2], the EC50 was found to be 36.7 nM. Moreover, in [3], the Efficacy is 61.4%.
On to `O=C(N[C@H]1C[C@H](O)C1)c1ccc(C#Cc2cccc(F)c2)cn1`, for which the EC50 in [4] turned out to be 17 nM.
For `C[C@@H](NC(=O)c1ccc(C#Cc2cccc(F)c2)cn1)C(C)(C)O`, the Activity result in series [5] was “Not Active”. Besides, the results for the EC50 in [4], in series [6] and in series [2] were 1.5 nM, 904 nM and 4.9 nM, respectively. For the same compound, in series [7], the Emax came out at 37.1%. Moreover, the fraction unbound in [8] was 0.028; in [9], 0.027. For the same compound, in series [3], the Efficacy is 63.5%.
`O=C(c1ccc(C#Cc2cccc(F)c2)nc1)N1CCC(O)CC1` yielded a concentration for a half-maximal effect (EC50) in [4] of 200 nM.
In the case of `CC(C)NC(=O)c1ccc(C#Cc2ccncc2)cn1`, the EC50 in [4] is 24 nM; in series [10], 33 nM. Besides, the fold change (FC) in series [11] worked out at 2.
As for `CC(C)CNC(=O)c1ccc(C#Cc2cccc(F)c2)cn1`, in [1], the fold change (FC) is 1.9. For the same compound, the EC50 in series [2] turned out to be 28.9 nM. Besides, in [3], the Efficacy was determined as 58.2%.
On the same counts, the results for `Cc1cc(C#Cc2cccc(F)c2)cnc1C(=O)N[C@H](C)C(C)(C)O` are 2.3, 105 nM and 66.4%.
Turning to `CC1(NC(=O)c2ccc(C#Cc3cccc(F)c3)cn2)COC1`, the Activity in [12] is on record as 127.9%; in series [5], “Not Active”; in [15] it was 100.3%; in series [23] it was 101.2%; in series [26], “Active”. Besides, the IC50 in series [13] was over 30000 nM; in series [24], 5300 nM; in series [27], over 30000 nM. Moreover, the Fu in series [14] was 3.5%; in [19], 1.6%; in series [25], 3.6%. For the same compound, the outcome in series [16], in [17], in series [18], in [20], in series [21] and in series [22] was inactive. The result in series [28] was inactive. The Efficacy in series [3] amounted to 45.5%.
